The list is not random: actives were taken first. Their share in the collection is about 3.9%.
TAAR1 ag: human TAAR1 agonism | Q96RJ0 | CHO RD-HGA16 TAAR1, Fluo-8 calcium fluorescence; vehicle wells 0%, saturating PEA agonist 100% | activation, % at 3 µM | 360,000 compounds, 0.99% hits;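 active = activation above the mean activation of all test compounds in the run plus 3 SD, cut at about 38% in these data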
Target sequence (Q96RJ0 whole entry, looked up): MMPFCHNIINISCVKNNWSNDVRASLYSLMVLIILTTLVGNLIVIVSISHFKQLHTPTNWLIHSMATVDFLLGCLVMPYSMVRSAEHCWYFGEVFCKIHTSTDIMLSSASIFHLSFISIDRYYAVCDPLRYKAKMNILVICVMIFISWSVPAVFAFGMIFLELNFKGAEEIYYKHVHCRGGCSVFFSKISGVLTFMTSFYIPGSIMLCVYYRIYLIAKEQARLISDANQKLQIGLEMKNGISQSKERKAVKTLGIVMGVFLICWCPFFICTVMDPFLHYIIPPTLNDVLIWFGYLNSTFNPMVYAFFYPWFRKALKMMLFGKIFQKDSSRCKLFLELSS
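System: CHO-derived RD-HGA16 cells with stable Gα16 and human TAAR1 / Times: 17-24 h plating, Fluo-8 75 min 37 °C, 30 min RT / Technique: calcium-sensitive Fluo-8 signal, excitation 470-495, emission 515-575 nm / Measure: % activation relative to PEA EC100 response / Benchmarks: DMSO and PEA EC100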
CRFR2-BP antag: CRF-BP/CRF-R2 complex antagonism; HEK293 CRF-R2/CRF-BP, CRF-induced calcium fluorescence; 350,000 compounds, 0.59% hits; inhibition, % at 11.8 µM;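 active = inhibition of the ligand-induced calcium signal above about 50% at the single tested concentration, limit read from the data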
TAAR1 antagonist: antagonists of human TAAR1; Q96RJ0; CHO RD-HGA16 TAAR1, Fluo-8 calcium fluorescence, antagonist; AID 624466; inhibition, % at 3 µM; 360,000 compounds, 1.5% hits;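 active = inhibition above a per-plate cutoff, the mean inhibition of test compounds on that plate plus 3 SD, cut at about 49% in these data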;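 also: 0% = DMSO plus EC80 beta-PEA response and 100% = DMSO alone without agonist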
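Test system: RD-HGA16 CHO cells with stable hTAAR1 and Gα16 / Probe or stimulus: EC80 β-phenethylamine stimulus / Times: seeding 17-24 h prior, 75-min 37 °C, 30-min RT dye loading / Detection: Fluo-8 calcium-sensitive fluorescence / Read-out basis: % inhibition scaled between DMSO and EC80 PEA controls / Repeats: singlicate, one well per test compound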
TMEM16A inh: inhibitors of mouse TMEM16A calcium-activated chloride channel. Q8BHY3. HEK293 TMEM16A/YFP iodide influx fluorescence, ionomycin. normalized B-score (activity score, 25-100; higher = stronger inhibition) at 10 µM. 310,000 compounds, 1.2% hits. AID 588511;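 active = ratio plate-corrected score three or more library SD toward inhibition, starting fluorescence score within five deviations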;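 also: score derived from kinetic fluorescence span divided by baseline fluorescence per well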
ANO1 activ: activators or potentiators of mouse TMEM16A chloride channel | HEK293 TMEM16A/YFP-H148Q/I152L, iodide quench fluorescence; stronger effect = lower value | 340,000 compounds, 0.3% hits | Q8BHY3 | B-score at 10 µM;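 active = fluorescence-ratio B-score plate-corrected deviation score at least 3 library SD below zero, with starting fluorescence score within 5 deviations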;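 also: channel opened by trigger with iodide after compound preincubation; score built on the fluorescence ratio of max minus min over baseline; more negative score means more quench and so TMEM16A activation or potentiation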
CRFBP-R2 agonist: agonists of human CRF-binding protein/CRF-R2 receptor complex; 350,000 compounds, 0.46% hits; activation, % at 13.2 µM; HEK293 CRF-R2/CRF-BP, calcium dye fluorescence (FLIPR); percent of saturating CRF peptide response; AID 588473;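 active = activation of at least 50%, plus an integration ratio under a set limit after plate pattern correction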;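 also: plate controls were neutral control wells without compound for no effect and CRF at EC100 for full effect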
Active calls of the source: *; i = inactive; / = not tested or not shown.

SMILES | TAAR1 ag | CRFR2-BP antag | TAAR1 antagonist | TMEM16A inh | ANO1 activ | CRFBP-R2 agonist
OCC[C@@H]1C[C@H](O)[C@@H](O)[C@]2(OCc3ccc4ccccc4c32)O1 | 4 | 3 | -9 | / | / | -1
COc1ccc(Oc2c(-c3ccc(O)cc3O)n[nH]c2C)cc1 | 2 | -12 | -4 | i | i | -2
O=C(CCCC1=NS(=O)(=O)c2ccccc2N1)N1CCN(c2ccc(Cl)cc2)CC1 | 6 | -9 | 11 | i | i | 0
c1ccc(-c2csc3ncnc(NCc4ccccn4)c23)cc1 | 11 | -5 | 53* | i | i | 0
COc1ccc(C(=O)/C=C/C(=O)N(CC(=O)NC2CCCCC2)CC2CCCO2)c(O)c1 (configuration not stated) | 30 | -15 | 39 | 100* | -6* | -2
COc1cccc(C(=O)Nc2cc(OC)ccc2NC(=O)c2ccco2)c1 | 6 | -1 | 30 | i | i | -2
CCOC(=O)c1c(NC(=O)CC2Nc3ccccc3NC2=O)sc(C)c1C (configuration not stated) | 1 | -28 | -22 | i | i | 4
Cc1ccc(CN(c2ccc(C(=O)NCc3ccccn3)cc2)S(C)(=O)=O)cc1 | 38* | -2 | 17 | i | i | 4
CC(C)c1ccc(Nc2nc(Cl)nc(NCc3ccco3)n2)cc1 | -2 | -1 | -46 | i | i | 4
O=C(CS(=O)(=O)c1ccccc1)Nc1nc(-c2ccccc2)cs1 | 12 | 6 | 21 | i | i | -3
N#C/C(=C\N1CCCCC1)S(=O)(=O)c1ccc(Cl)cc1 | 2 | -4 | -7 | i | i | -3
CN(C(=O)COC(=O)CCc1nc2ccccc2c(=O)[nH]1)C1CCS(=O)(=O)C1 (configuration not stated) | 12 | 53* | 4 | i | i | 1
N#Cc1ccccc1N1CCN(C(=O)c2ccc(NC(=O)c3ccc(Br)o3)cc2)CC1 | / | -4 | / | i | i | -2
COC(=O)[C@@]1(Cc2ccc(F)cc2)[C@H]2c3cc(C(=O)N4CCCC4)n(CCF)c3C[C@H]2CN1C(=O)c1ccccc1 | 7 | / | -2 | / | / | /
COc1ccccc1C1C2=C(N=c3s/c(=C/c4cccc(OCC(=O)O)c4)c(=O)n31)c1ccccc1CC2 (configuration not stated) | 0 | 65* | -29 | i | i | 0
Cc1ccc(-n2nnnc2C(Cl)(Cl)c2nnnn2-c2ccc(C)cc2)cc1 | 33 | -99 | 26 | i | i | 72*
CSCCC(NC(=O)c1ccco1)C(=O)OCc1cc([N+](=O)[O-])cc2c1OCOC2 (configuration not stated) | 8 | -44 | 9 | i | i | 56*
COc1ccccc1N1C(=O)c2cccc3c(N(C)CCO)ccc(c23)C1=O | 22 | -104 | 8 | i | i | 111*
C[C@@H]1CC=C[C@H]2[C@H]1C(=O)N(Cc1ccccc1)[C@H]2c1ccc(C(F)(F)F)cc1 | 12 | -8 | 36 | 100* | i | 0
Cc1nc(N2CCN(c3ccccn3)CC2)c2c(C)c(C(=O)Nc3c(F)cc(F)cc3Br)sc2n1 | 3 | 8 | 57* | i | i | 0
Cc1ccc(S(=O)(=O)CC(=O)Nc2nc(-c3ccccc3)cs2)cc1 | 9 | -13 | 19 | i | -5* | -1
CCn1c(SCC(=O)Nc2ccc3c(c2)OCCO3)nnc1-c1ccco1 | 4 | -8 | 1 | i | i | -1
Cc1noc(C)c1NC(=O)Nc1ccc2c(c1)C(=O)N([C@H](C)CO)C[C@H](C)[C@@H](CN(C)S(=O)(=O)c1ccc(F)cc1)O2 | 3 | 70* | 10 | / | i | 2
O=C(O)c1cn(-c2ccccc2)nc1-c1ccc(F)cc1 | 3 | 3 | 5 | i | i | 1
COC(=O)[C@]12CCCCC=C1N(Cc1cccc3ccccc13)C(=O)[C@H](CC(=O)NCc1ccc(OC)c(OC)c1)C2 | 27 | / | 49* | / | / | /
SMILES | TAAR1 ag | CRFR2-BP antag | TAAR1 antagonist | TMEM16A inh | ANO1 activ | CRFBP-R2 agonist
COc1ccc(C(C)(O)c2nc(-c3ccc4c(c3)OCO4)cs2)cc1 (configuration not stated) | -1 | / | 0 | / | / | /
CCCc1nc2ccccc2c(C(=O)OCC(=O)N2CCc3ccccc32)c1CC | 0 | 2 | 52* | i | i | 6
Cc1ccc(NC(=O)Nc2ccc(F)c(Cl)c2)cc1 | 8 | -17 | -4 | i | i | -1
COc1ccc(C(=O)CCC(=O)N2CCN(c3cc(C)ccc3C)CC2)cc1 | -3 | 7 | -9 | i | -5.8* | -1
COc1ccc(C(=O)Nc2ccc3c(c2)C(=O)N(C)C3=O)cc1OC | / | 11 | / | i | i | -1
COc1ccc(NC(=O)Nc2ccc3c(c2)N(C)C(=O)CS3)cc1Cl | 25 | 7 | 63* | i | i | 2
c1ccc2c(c1)oc1c(N3CCOCC3)ncnc12 | 21 | 3 | 0 | i | i | 5
O=C(Nc1cccc(S(=O)(=O)N2CCCCC2)c1)c1ccc2c(=O)n3c(nc2c1)CCCCC3 | 10 | 6 | 61* | i | i | -2
O=C(NC1CCCCC1)C(c1cc2ccccc2o1)N1CCOCC1 (configuration not stated) | 0 | / | 1 | / | / | /
COc1ccc(/C(N)=N/OC(=O)CSc2ccc(C)cc2)cc1 | 16 | -3 | 9 | 100* | i | 2
CCc1ccc([C@@H]2CC=C(C(=O)O)[C@H](c3ccc(C(C)(C)C)cc3)N2S(=O)(=O)c2ccc(C)cc2)cc1 | 2 | 50* | 15 | / | / | 4
COc1cc2c(cc1NC(=O)CCCN1C(=O)CCC1=O)oc1ccccc12 | 0 | 5 | -6 | i | i | 2
Cc1cc(NC(=O)CN(C)CC(=O)Nc2ccc(Cl)c(C(F)(F)F)c2)no1 | 41* | -3 | -12 | / | i | 0
Cc1cccc(NC(=O)C2(c3ccc([N+](=O)[O-])cc3)CCCC2)c1 | 48* | -60 | 0 | i | i | 8
Cc1ccc(NC(=O)c2cc(N3C(=O)C=CC3=O)ccc2N2CCOCC2)cc1Cl | 30 | 0 | 51* | i | i | -1
COc1cc(Br)cc(/C=N/NC(=O)Cc2ccccc2)c1O | 11 | -2 | 4 | i | i | -1
CC1CCC(NC(=O)CNC(=O)c2cccs2)CC1 (configuration not stated) | 3 | 8 | -11 | i | i | -1
CCC1CCCCN1S(=O)(=O)c1ccc(C(=O)Nc2nnc(C3=COCCO3)o2)cc1 (configuration not stated) | -1 | -14 | -14 | i | i | -2
O=[N+]([O-])c1cccnc1N1CCOCC1 | 5 | -30 | 10 | i | i | 1

Assay outcomes deposited in PubChem BioAssay by several laboratories.
